From ChEMBL document CHEMBL1131099, “Biologically active oligodeoxyribonucleotides. 5. 5'-End-substituted d(TGGGAG) possesses anti-human immunodeficiency virus type 1 activity by forming a G-quadruplex structure” (J Med Chem, 1998)
pIC50: −log10 of the molar value.

Experiments:
[1] = system: MT4; assay: In vitro inhibitory activity for cytopathicities induced by HIV-1III B against MT-4 cells.; type: functional, cell-based; details: Homo sapiens
How it was run: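 Exponentially growing MT-4 cells were pelleted (140g, 5 min), infected in a small volume of RPMI-1640 with 100 TCID50 HIV-1 IIIB for 1 h, washed, and plated at 2.5 × 10⁴ cells/well with serial oligonucleotide dilutions. Viability was read by MTT at day 6. IC50 was taken from dose-response curves, as the mean of duplicate or quadruplicate ± SD.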

[2] = system: MT4; assay: Cytotoxicity was measured against MT-4 cells using MTT assay.; type: functional; details: Homo sapiens

`Cc1cn([C@H]2C[C@H](OP(=O)(O)OC[C@H]3O[C@@H](n4cnc5c(=O)[nH]c(N)nc54)C[C@@H]3OP(=O)(O)OC[C@H]3O[C@@H](n4cnc5c(=O)[nH]c(N)nc54)C[C@@H]3OP(=O)(O)OC[C@H]3O[C@@H](n4cnc5c(=O)[nH]c(N)nc54)C[C@@H]3OP(=O)(O)OC[C@H]3O[C@@H](n4cnc5c(N)ncnc54)C[C@@H]3OP(=O)(O)OC[C@H]3O[C@@H](n4cnc5c(=O)[nH]c(N)nc54)C[C@@H]3O)[C@@H](CO)O2)c(=O)[nH]c1=O` was tested. Which pIC50 [1] did it give?
Its pIC50 is less than 4.40.

And the CC50 [2]?
Its CC50 is greater than 40 µM.

`Cc1cn([C@H]2C[C@H](OP(=O)(O)OC[C@H]3O[C@@H](n4cnc5c(=O)[nH]c(N)nc54)C[C@@H]3OP(=O)(O)OC[C@H]3O[C@@H](n4cnc5c(=O)[nH]c(N)nc54)C[C@@H]3OP(=O)(O)OC[C@H]3O[C@@H](n4cnc5c(=O)[nH]c(N)nc54)C[C@@H]3OP(=O)(O)OC[C@H]3O[C@@H](n4cnc5c(N)ncnc54)C[C@@H]3OP(=O)(O)OC[C@H]3O[C@@H](n4cnc5c(=O)[nH]c(N)nc54)C[C@@H]3O[Si](c3ccccc3)(c3ccccc3)C(C)(C)C)[C@@H](CO)O2)c(=O)[nH]c1=O` was tested. Which pIC50 [1] did it give?
The pIC50 was less than 4.40.

What about the CC50 [2] of the same compound?
Its CC50 is 7.7 µM.

`Cc1cn([C@H]2C[C@H](OP(=O)(O)OC[C@H]3O[C@@H](n4cnc5c(=O)[nH]c(N)nc54)C[C@@H]3OP(=O)(O)OC[C@H]3O[C@@H](n4cnc5c(=O)[nH]c(N)nc54)C[C@@H]3OP(=O)(O)OC[C@H]3O[C@@H](n4cnc5c(=O)[nH]c(N)nc54)C[C@@H]3OP(=O)(O)OC[C@H]3O[C@@H](n4cnc5c(N)ncnc54)C[C@@H]3OP(=O)(O)OC[C@H]3O[C@@H](n4cnc5c(=O)[nH]c(N)nc54)C[C@@H]3O)[C@@H](COCc3cc(OCc4ccccc4)cc(OCc4ccccc4)c3)O2)c(=O)[nH]c1=O` was tested. Which pIC50 [1] did it give?
The pIC50 was 6.31.

And the CC50 [2]?
The CC50 was greater than 40 µM.

`Cc1cn([C@H]2C[C@H](OP(=O)(O)OC[C@H]3O[C@@H](n4cc(C)c(=O)[nH]c4=O)C[C@@H]3OP(=O)(O)OC[C@H]3O[C@@H](n4cnc5c(O)nc(N)nc54)C[C@@H]3OP(=O)(O)OC[C@H]3O[C@@H](n4cnc5c(O)nc(N)nc54)C[C@@H]3OP(=O)(O)OC[C@H]3O[C@@H](n4cnc5c(O)nc(N)nc54)C[C@@H]3O)[C@@H](COCc3ccc(OCc4ccccc4)c(OCc4ccccc4)c3)O2)c(=O)[nH]c1=O` was tested. Which pIC50 [1] did it give?
Its pIC50 is less than 4.40.

And the CC50 [2]?
Its CC50 is 40 µM.

What does the source list for `Cc1cn([C@H]2C[C@H](OP(=O)(O)OC[C@H]3O[C@@H](n4cnc5c(O)nc(N)nc54)C[C@@H]3OP(=O)(O)OC[C@H]3O[C@@H](n4cnc5c(O)nc(N)nc54)C[C@@H]3OP(=O)(O)OC[C@H]3O[C@@H](n4cnc5c(O)nc(N)nc54)C[C@@H]3OP(=O)(O)OC[C@H]3O[C@@H](n4cnc5c(N)ncnc54)C[C@@H]3O)[C@@H](COCc3ccc(OCc4ccccc4)c(OCc4ccccc4)c3)O2)c(=O)[nH]c1=O`?
pIC50 [1]: 5.72; CC50 [2]: > 40 µM

Which results are given for `Cc1cn([C@H]2C[C@H](OP(=O)(O)OC[C@H]3O[C@@H](n4cnc5c(=O)[nH]c(N)nc54)C[C@@H]3OP(=O)(O)OC[C@H]3O[C@@H](n4cnc5c(=O)[nH]c(N)nc54)C[C@@H]3OP(=O)(O)OC[C@H]3O[C@@H](n4cnc5c(=O)[nH]c(N)nc54)C[C@@H]3OP(=O)(O)OC[C@H]3O[C@@H](n4cnc5c(N)ncnc54)C[C@@H]3OP(=O)(O)OC[C@H]3O[C@@H](n4cnc5c(=O)[nH]c(N)nc54)C[C@@H]3O)[C@@H](COCc3ccc(OCc4ccccc4)c(OCc4ccccc4)c3)O2)c(=O)[nH]c1=O`?
pIC50 [1]: 6.43; CC50 [2]: > 40 µM

With `Cc1cn([C@H]2C[C@H](OP(=O)(O)OC[C@H]3O[C@@H](n4cnc5c(=O)[nH]c(N)nc54)C[C@@H]3OP(=O)(O)OC[C@H]3O[C@@H](n4cnc5c(=O)[nH]c(N)nc54)C[C@@H]3OP(=O)(O)OC[C@H]3O[C@@H](n4cnc5c(=O)[nH]c(N)nc54)C[C@@H]3OP(=O)(O)OC[C@H]3O[C@@H](n4cnc5c(N)ncnc54)C[C@@H]3OP(=O)(O)OC[C@H]3O[C@@H](n4cnc5c(=O)[nH]c(N)nc54)C[C@@H]3O)[C@@H](COC(c3ccccc3)(c3ccccc3)c3ccccc3)O2)c(=O)[nH]c1=O` as the compound, how does the pIC50 [1] read?
The pIC50 was 6.10.

What about the CC50 [2] of the same compound?
The CC50 was 23 µM.

With `Cc1cn([C@H]2C[C@H](OP(=O)(O)OC[C@H]3O[C@@H](n4cnc5c(=O)[nH]c(N)nc54)C[C@@H]3OP(=O)(O)OC[C@H]3O[C@@H](n4cnc5c(=O)[nH]c(N)nc54)C[C@@H]3OP(=O)(O)OC[C@H]3O[C@@H](n4cnc5c(=O)[nH]c(N)nc54)C[C@@H]3OP(=O)(O)OC[C@H]3O[C@@H](n4cnc5c(N)ncnc54)C[C@@H]3OP(=O)(O)OC[C@H]3O[C@@H](n4cnc5c(=O)[nH]c(N)nc54)C[C@@H]3O)[C@@H](COCc3ccccc3-c3ccccc3)O2)c(=O)[nH]c1=O` as the compound, how does the pIC50 [1] read?
Its pIC50 is 5.92.

And the CC50 [2]?
The CC50 was greater than 40 µM.

How did the pIC50 [1] turn out when `Cc1cn([C@H]2C[C@H](OP(=O)(O)OC[C@H]3O[C@@H](n4cnc5c(O)nc(N)nc54)C[C@@H]3OP(=O)(O)OC[C@H]3O[C@@H](n4cnc5c(O)nc(N)nc54)C[C@@H]3OP(=O)(O)OC[C@H]3O[C@@H](n4cnc5c(O)nc(N)nc54)C[C@@H]3O)[C@@H](COCc3ccc(OCc4ccccc4)c(OCc4ccccc4)c3)O2)c(=O)[nH]c1=O` was run?
Its pIC50 is 5.34.

What about the CC50 [2] of the same compound?
Its CC50 is greater than 40 µM.

Which results are given for `Cc1cn([C@H]2C[C@H](OP(=O)(O)OC[C@H]3O[C@@H](n4cnc5c(=O)[nH]c(N)nc54)C[C@@H]3OP(=O)(O)OC[C@H]3O[C@@H](n4cnc5c(=O)[nH]c(N)nc54)C[C@@H]3OP(=O)(O)OC[C@H]3O[C@@H](n4cnc5c(=O)[nH]c(N)nc54)C[C@@H]3OP(=O)(O)OC[C@H]3O[C@@H](n4cnc5c(N)ncnc54)C[C@@H]3OP(=O)(O)OC[C@H]3O[C@@H](n4cnc5c(=O)[nH]c(N)nc54)C[C@@H]3O)[C@@H](COCc3ccc4ccc5cccc6ccc3c4c56)O2)c(=O)[nH]c1=O`?
pIC50 [1]: 5.74; CC50 [2]: > 40 µM

`Cc1cn([C@H]2C[C@H](OP(=O)(O)OC[C@H]3O[C@@H](n4cnc5c(=O)[nH]c(N)nc54)C[C@@H]3OP(=O)(O)OC[C@H]3O[C@@H](n4cnc5c(=O)[nH]c(N)nc54)C[C@@H]3OP(=O)(O)OC[C@H]3O[C@@H](n4cnc5c(=O)[nH]c(N)nc54)C[C@@H]3OP(=O)(O)OC[C@H]3O[C@@H](n4cnc5c(N)ncnc54)C[C@@H]3OP(=O)(O)OC[C@H]3O[C@@H](n4cnc5c(=O)[nH]c(N)nc54)C[C@@H]3O)[C@@H](CO[Si](C)(C)C(C)(C)C)O2)c(=O)[nH]c1=O` was tested. Which pIC50 [1] did it give?
The pIC50 was less than 4.40.

What about the CC50 [2] of the same compound?
Its CC50 is 1.2 µM.

With `Cc1cn([C@H]2C[C@H](OP(=O)(O)OC[C@H]3O[C@@H](n4cnc5c(=O)[nH]c(N)nc54)C[C@@H]3OP(=O)(O)OC[C@H]3O[C@@H](n4cnc5c(=O)[nH]c(N)nc54)C[C@@H]3OP(=O)(O)OC[C@H]3O[C@@H](n4cnc5c(=O)[nH]c(N)nc54)C[C@@H]3OP(=O)(O)OC[C@H]3O[C@@H](n4cnc5c(N)ncnc54)C[C@@H]3OP(=O)(O)OC[C@H]3O[C@@H](n4cnc5c(=O)[nH]c(N)nc54)C[C@@H]3O)[C@@H](COCc3ccc(-c4ccccc4)cc3)O2)c(=O)[nH]c1=O` as the compound, how does the pIC50 [1] read?
Its pIC50 is 5.55.

And the CC50 [2]?
The CC50 was greater than 40 µM.

`Cc1cn([C@H]2C[C@H](OP(=O)(O)OC[C@H]3O[C@@H](n4cnc5c(=O)[nH]c(N)nc54)C[C@@H]3OP(=O)(O)OC[C@H]3O[C@@H](n4cnc5c(=O)[nH]c(N)nc54)C[C@@H]3OP(=O)(O)OC[C@H]3O[C@@H](n4cnc5c(=O)[nH]c(N)nc54)CC3OP(=O)(O)OC[C@H]3O[C@@H](n4cnc5c(N)ncnc54)C[C@@H]3OP(=O)(O)OC[C@H]3O[C@@H](n4cnc5c(=O)[nH]c(N)nc54)C[C@@H]3O[Si](c3ccccc3)(c3ccccc3)C(C)(C)C)[C@@H](CO[Si](c3ccccc3)(c3ccccc3)C(C)(C)C)O2)c(=O)[nH]c1=O` (stereo partly specified) was tested. Which pIC50 [1] did it give?
The pIC50 was 5.22.

And the CC50 [2]?
Its CC50 is greater than 40 µM.

Which results are given for `COc1ccc(C(OC[C@H]2O[C@@H](n3cc(C)c(=O)[nH]c3=O)C[C@@H]2OP(=O)(O)OC[C@H]2O[C@@H](n3cnc4c(=O)[nH]c(N)nc43)C[C@@H]2OP(=O)(O)OC[C@H]2O[C@@H](n3cnc4c(=O)[nH]c(N)nc43)C[C@@H]2OP(=O)(O)OC[C@H]2O[C@@H](n3cnc4c(=O)[nH]c(N)nc43)C[C@@H]2OP(=O)(O)OC[C@H]2O[C@@H](n3cnc4c(N)ncnc43)C[C@@H]2OP(=O)(O)OC[C@H]2O[C@@H](n3cnc4c(=O)[nH]c(N)nc43)C[C@@H]2O)(c2ccccc2)c2ccc(OC)cc2)cc1`?
pIC50 [1]: 6.00; CC50 [2]: 38 µM

What does the source list for `Cc1cn([C@H]2C[C@H](OP(=O)(O)OC[C@H]3O[C@@H](n4cnc5c(=O)[nH]c(N)nc54)C[C@@H]3OP(=O)(O)OC[C@H]3O[C@@H](n4cnc5c(=O)[nH]c(N)nc54)C[C@@H]3OP(=O)(O)OC[C@H]3O[C@@H](n4cnc5c(=O)[nH]c(N)nc54)C[C@@H]3OP(=O)(O)OC[C@H]3O[C@@H](n4cnc5c(=O)[nH]c(N)nc54)C[C@@H]3O)[C@@H](COCc3ccc(OCc4ccccc4)c(OCc4ccccc4)c3)O2)c(=O)[nH]c1=O`?
pIC50 [1]: 6.18; CC50 [2]: > 40 µM

With `Cc1cn([C@H]2C[C@H](OP(=O)(O)OC[C@H]3O[C@@H](n4cnc5c(O)nc(N)nc54)C[C@@H]3O)[C@@H](COCc3ccc(OCc4ccccc4)c(OCc4ccccc4)c3)O2)c(=O)[nH]c1=O` as the compound, how does the pIC50 [1] read?
Its pIC50 is less than 4.00.

And the CC50 [2]?
Its CC50 is greater than 100 µM.

With `Cc1cn([C@H]2C[C@H](OP(=O)(O)OC[C@H]3O[C@@H](n4cnc5c(=O)[nH]c(N)nc54)C[C@@H]3OP(=O)(O)OC[C@H]3O[C@@H](n4cnc5c(=O)[nH]c(N)nc54)C[C@@H]3OP(=O)(O)OC[C@H]3O[C@@H](n4cnc5c(=O)[nH]c(N)nc54)C[C@@H]3OP(=O)(O)OC[C@H]3O[C@@H](n4cnc5c(N)ncnc54)C[C@@H]3OP(=O)(O)OC[C@H]3O[C@@H](n4cnc5c(=O)[nH]c(N)nc54)C[C@@H]3O)[C@@H](COC3(c4ccccc4)c4ccccc4-c4ccccc43)O2)c(=O)[nH]c1=O` as the compound, how does the pIC50 [1] read?
The pIC50 was 5.89.

And the CC50 [2]?
The CC50 was greater than 40 µM.

Which results are given for `Cc1cn([C@H]2C[C@H](OP(=O)(O)OC[C@H]3O[C@@H](n4cnc5c(=O)[nH]c(N)nc54)C[C@@H]3OP(=O)(O)OC[C@H]3O[C@@H](n4cnc5c(=O)[nH]c(N)nc54)C[C@@H]3OP(=O)(O)OC[C@H]3O[C@@H](n4cnc5c(=O)[nH]c(N)nc54)C[C@@H]3OP(=O)(O)OC[C@H]3O[C@@H](n4cnc5c(=O)[nH]c(N)nc54)C[C@@H]3OP(=O)(O)OC[C@H]3O[C@@H](n4cnc5c(=O)[nH]c(N)nc54)C[C@@H]3O)[C@@H](COCc3ccc(OCc4ccccc4)c(OCc4ccccc4)c3)O2)c(=O)[nH]c1=O`?
pIC50 [1]: 6.59; CC50 [2]: > 40 µM
